We go through seven compounds from ChEMBL document CHEMBL1157264, “Hispidin derivatives from the mushroom Inonotus xeranticus and their antioxidant activity” (J Nat Prod, 2006).

Assay type in all cases: functional
Test [1] can be described thus: Antioxidant activity assessed as superoxide radical anion scavenging activity after 30 mins by microplate reader. The gist of the method: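 Xanthine/xanthine oxidase system: 50 mM potassium phosphate pH 7.8, 1 mM EDTA, 0.04 mM NBT, 0.18 mM xanthine, 250 mU/mL xanthine oxidase plus sample, 30 min at 37 °C in the dark. NBT-formazan read at 560 nm, background from a no-enzyme control subtracted. IC50 derived; BHA reference.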

In test [2] the test system is Radical scavenging activity. As to the kind of experiment: Antioxidant activity assessed as DPPH radical scavenging activity for 20 mins by ELISA. The gist of the method: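 Samples in DMSO added to 150 µM DPPH in ethanol, vortexed, incubated 20 min at room temperature, absorbance read at 517 nm. Activity taken from the absorbance difference versus DMSO control; vitamin E and caffeic acid references.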
A general note: Loss of DPPH colour is used to gauge radical scavenging.

Test [3] can be described thus: Antioxidant activity assessed as ABTS radical scavenging activity after 12 hrs by ELISA. The following applies: in the assay text read “after 6 mins” for “after 12 hrs”. The gist of the method: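 ABTS dissolved in water at 7 mM, reacted with 2.45 mM potassium persulfate (final) and left 12 h in the dark at room temperature to form ABTS•+. Radical solution (A734 0.700) added to samples in EtOH, absorbance read after mixing for up to 6 min. IC50 derived; vitamin E reference.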
On the technique in general: ELISA stands for enzyme-linked immunosorbent assay.

Activity calls are given as the source filed them. The rule behind the calls is not given here.

In the case of `COc1ccc(O)c(C(C)(C)C)c1.COc1ccc(O)cc1C(C)(C)C` [BUTYLATED HYDROXYANISOLE], the IC50 in test [1] amounted to 10 µM.
On to `CC1=CC(=O)C2(O1)c1c(cc(/C=C/c3ccc(O)c(O)c3)oc1=O)OC2c1ccc(O)c(O)c1` (stereo not given) [INOSCAVIN A], for which, in test [1], the IC50 was found to be 78 µM. Further, in test [2], the result was inactive.
For the compound `COc1cc(/C=C/c2cc3c(c(=O)o2)/C(=C/c2ccc(O)c(O)c2)C(C)(OC)O3)ccc1O` (stereo not given) [METHYLINOSCAVIN B], the figures for the IC50 in test [1] and in test [3] were 38 µM and 13.1 µM, respectively. Besides, the outcome in test [2] was inactive.
As to VITAMIN E, the IC50 in test [3] was determined as 6 µM.
`COc1cc(/C=C/c2cc3c(c(=O)o2)C2(OC(C)=CC2=O)C(c2ccc(O)c(O)c2)O3)ccc1O` (stereo not given) [METHYLINOSCAVIN A]: the results for the IC50 in test [1] and in test [3] were 20 µM and 10.7 µM, respectively. Further, in test [2], the result was inactive.
The like results for `COC1(CC(C)=O)Oc2cc(/C=C/c3ccc(O)c(O)c3)oc(=O)c2/C1=C/c1ccc(O)c(O)c1` (stereo not given) [PHELLIGRIDIN F] were, in that order, 40 µM, 11.4 µM and “inactive”.
As to `COC1(C)Oc2cc(/C=C/c3ccc(O)c(O)c3)oc(=O)c2/C1=C/c1ccc(O)c(O)c1` (stereo not given) [INOSCAVIN B], in test [1], the IC50 is 95 µM. In addition, the outcome in test [2] was inactive.

A word on the IC50: it is the midpoint of a concentration-inhibition curve.
